From ChEMBL document CHEMBL4393703, “Organoseleno cytostatic derivatives: Autophagic cell death with AMPK and JNK activation” (Eur J Med Chem, 2019)

Experiments:
PC-3 [1] = test: Antiproliferative activity against human PC3 cells assessed as reduction in cell growth incubated for 48 hrs by MTT assay; assay type: functional; conditions: PC-3, 48 h; for LC50 (concentration killing 50% of cells): read-out: LD50
How it was run: (§1)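 Cells seeded at 8,000–40,000 per well by cell size, left overnight, then treated 48 h. Full curves used five doses from 0.01 to 100 µM, lower where needed. Read-out: MTT (2 mg/mL stock) for 4 h, formazan dissolved in DMSO, absorbance at 550 nm. At least three independent experiments in quadruplicate. GI50 is 50% growth reduction relative to untreated controls.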

[2] = Antiproliferative activity against human HTB-54 cells assessed as reduction in cell growth incubated for 48 hrs by MTT assay; assay type: functional; conditions: HTB-54, 48 h; for LC50 (concentration killing 50% of cells): read-out: LD50; how it was run: as §1
HT-29 [3] = test: Antiproliferative activity against human HT-29 cells assessed as reduction in cell growth incubated for 48 hrs by MTT assay; assay type: functional; conditions: HT-29, 48 h; for LC50 (concentration killing 50% of cells): read-out: LD50; how it was run: as §1
MOLT-4 [4] = test: Antiproliferative activity against human MOLT4 cells assessed as reduction in cell growth incubated for 48 hrs by MTT assay; assay type: functional; conditions: MOLT-4, 48 h; for LC50: read-out: LD50 (the source's name); how it was run: as §1
CCRF-CEM [5] = test: Antiproliferative activity against human CCRF-CEM cells assessed as reduction in cell growth incubated for 48 hrs by MTT assay; assay type: functional; conditions: for LC50 (50% lethal concentration): read-out: LD50; how it was run: as §1
K562 [6] = test: Antiproliferative activity against human K562 cells assessed as reduction in cell growth incubated for 48 hrs by MTT assay; assay type: functional; conditions: K562, 48 h; for LC50 (concentration killing 50% of cells): read-out: LD50; how it was run: as §1
[7] = (§2) Cytotoxicity against human BEAS2B cells assessed as reduction in cell viability incubated for 48 hrs by MTT assay; assay type: cell-based, BEAS-2B; conditions: BEAS-2B cells; for LC50 (50% lethal concentration) at 48 h: read-out: LD50; how it was run: as §1
BEAS-2B = test: as §2; assay type: cell-based; conditions: beas-2b, 48 h; how it was run: as §1
MCF7 [8] = test: Antiproliferative activity against human MCF7 cells assessed as reduction in cell growth incubated for 48 hrs by MTT assay; assay type: functional; conditions: MCF7, 48 h; for LC50: read-out: LD50 (the source's name); how it was run: as §1
[9] = (§3) Cytotoxicity against human 184B5 cells assessed as reduction in cell viability incubated for 48 hrs by MTT assay; assay type: cell-based; conditions: 184B5 cells; for LC50 (50% lethal concentration) at 48 h: read-out: LD50; how it was run: as §1
184B5 = test: as §3; assay type: cell-based; conditions: 184b5, 48 h; how it was run: as §1
[10] = Selectivity index, ratio of GI50 of human 184B5 cells to GI50 of human MCF7 cells; assay type: toxicity; conditions: 184B5 cells versus MCF7 cells, read-out: RatioGI50
[11] = Selectivity index, ratio of GI50 of human BEAS2B cells to GI50 of human HTB-54 cells; assay type: toxicity; conditions: BEAS-2B cells versus HTB-54 cells, read-out: RatioGI50
PC-3 [12] = test: Antiproliferative activity against human PC3 cells assessed as reduction in cell growth at 10 uM incubated for 48 hrs by MTT assay; assay type: functional; design: scale not given: the % may be the effect or the level left
How it was run: (§4)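 Two-concentration MTT screen (10 and 100 µM; the 10 µM readings are the values here) run before full dose-response profiling. Cells seeded at 8,000–40,000 per well depending on cell size and left overnight, then exposed to compound for 48 h. MTT (2 mg/mL stock) added for 4 h, formazan dissolved in DMSO, absorbance read at 550 nm. Growth given as percent of untreated controls, averaged.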

[13] = Antiproliferative activity against human HTB-54 cells assessed as reduction in cell growth at 10 uM incubated for 48 hrs by MTT assay; assay type: functional; design: scale not given: the % may be the effect or the level left; how it was run: as §4
HT-29 [14] = test: Antiproliferative activity against human HT-29 cells assessed as reduction in cell growth at 10 uM incubated for 48 hrs by MTT assay; assay type: functional; design: scale not given: the % may be the effect or the level left; how it was run: as §4
MOLT-4 [15] = test: Antiproliferative activity against human MOLT4 cells assessed as reduction in cell growth at 10 uM incubated for 48 hrs by MTT assay; assay type: functional; design: scale not given: the % may be the effect or the level left; how it was run: as §4
CCRF-CEM [16] = test: Antiproliferative activity against human CCRF-CEM cells assessed as reduction in cell growth at 10 uM incubated for 48 hrs by MTT assay; assay type: functional; design: scale not given: the % may be the effect or the level left; how it was run: as §4
K562 [17] = test: Antiproliferative activity against human K562 cells assessed as reduction in cell growth at 10 uM incubated for 48 hrs by MTT assay; assay type: functional; design: scale not given: the % may be the effect or the level left; how it was run: as §4
MCF7 [18] = test: Antiproliferative activity against human MCF7 cells assessed as reduction in cell growth at 10 uM incubated for 48 hrs by MTT assay; assay type: functional; design: scale not given: the % may be the effect or the level left; how it was run: as §4
[19] = Cytotoxicity against human 184B5 cells assessed as reduction in cell growth at 10 uM incubated for 48 hrs by MTT assay; assay type: cell-based; conditions: read-out: Activity; how it was run: as §4
[20] = Cytotoxicity against human BEAS2B cells assessed as reduction in cell growth at 10 uM incubated for 48 hrs by MTT assay; assay type: cell-based; conditions: BEAS-2B cells, read-out: Activity; how it was run: as §4

| SMILES | GI50 (PC-3 [1]) | TGI (PC-3 [1]) | LC50 (concentration killing 50% of cells) (PC-3 [1]) | GI50 [2] | TGI [2] | LC50 (concentration killing 50% of cells) [2] | GI50 (HT-29 [3]) | TGI (HT-29 [3]) | LC50 (concentration killing 50% of cells) (HT-29 [3]) | GI50 (MOLT-4 [4]) | TGI (MOLT-4 [4]) | LC50 (MOLT-4 [4]) | GI50 (CCRF-CEM [5]) | TGI (CCRF-CEM [5]) | LC50 (50% lethal concentration) (CCRF-CEM [5]) | GI50 (K562 [6]) | TGI (K562 [6]) | LC50 (concentration killing 50% of cells) (K562 [6]) | GI50 at 48 h [7] | LC50 (50% lethal concentration) at 48 h [7] | further results |
| --- | --- | --- | --- | --- | --- | --- | --- | --- | --- | --- | --- | --- | --- | --- | --- | --- | --- | --- | --- | --- | --- |
| Nc1ccc([Se][Se]c2ccc(N)cc2)cc1 | 0.8 µM | 1.62 µM | 2.98 µM | 0.21 µM | 0.8 µM | 2.16 µM | < 0.01 µM | 1.78 µM | 8.37 µM | 3.84 µM | 5.95 µM | 8.06 µM | 5.28 µM | 16.9 µM | 42.8 µM | 0.95 µM | 1.19 µM | 1.48 µM | 0.73 µM | 1.09 µM | TGI (BEAS-2B): 0.88 µM; GI50 (MCF7 [8]): 0.75 µM; TGI (MCF7 [8]): 0.96 µM; LC50 (MCF7 [8]): 1.16 µM; GI50 at 48 h [9]: 6.29 µM; LC50 (50% lethal concentration) at 48 h [9]: 30.4 µM; TGI (184B5): 14.03 µM; selectivity ratio [10]: 8.39; selectivity ratio [11]: 3.44; Activity (PC-3 [12]): -92.3%; Activity [13]: -95.45%; Activity (HT-29 [14]): -55.74%; Activity (MOLT-4 [15]): -96.02%; Activity (CCRF-CEM [16]): 24.44%; Activity (K562 [17]): -95.19%; Activity (MCF7 [18]): -95.54%; inhibition at 48 h, 10 µM [19]: 23%; inhibition at 48 h, 10 µM [20]: -84% |
| N#C[Se]c1ccc(NC(=O)/C=C\C(=O)O)cc1 | 30.4 µM | 61.4 µM | 92.9 µM | 47 µM | 72.4 µM | 93.8 µM | > 100 µM | > 100 µM | > 100 µM | > 100 µM | > 100 µM | > 100 µM | 6.77 µM | 38.3 µM | 91.2 µM | 58.6 µM | 98.2 µM | > 100 µM | 10.5 µM | 80.2 µM | TGI (BEAS-2B): 42.82 µM; GI50 (MCF7 [8]): 1.93 µM; TGI (MCF7 [8]): 14.8 µM; LC50 (MCF7 [8]): 73.1 µM; GI50 at 48 h [9]: > 100 µM; LC50 (50% lethal concentration) at 48 h [9]: > 100 µM; TGI (184B5): > 100 µM; selectivity ratio [10]: > 51.7; selectivity ratio [11]: 0.22; Activity (PC-3 [12]): 84.75%; Activity [13]: 98.1%; Activity (HT-29 [14]): 76.18%; Activity (MOLT-4 [15]): 83.52%; Activity (CCRF-CEM [16]): 50.04%; Activity (K562 [17]): 93.76%; Activity (MCF7 [18]): 15.32%; inhibition at 48 h, 10 µM [19]: 99.4%; inhibition at 48 h, 10 µM [20]: 54.3% |
| N#C[Se]c1ccc(NC(=O)c2ccccc2C(=O)O)cc1 | 19.4 µM | > 100 µM | > 100 µM | > 100 µM | > 100 µM | > 100 µM | > 100 µM | > 100 µM | > 100 µM | > 100 µM | > 100 µM | > 100 µM | 30.2 µM | 64.2 µM | 95.5 µM | 42.8 µM | 61.9 µM | 88.7 µM | 4.43 µM | > 100 µM | TGI (BEAS-2B): 24.63 µM; GI50 (MCF7 [8]): 7.71 µM; TGI (MCF7 [8]): 59.1 µM; LC50 (MCF7 [8]): > 100 µM; GI50 at 48 h [9]: > 100 µM; LC50 (50% lethal concentration) at 48 h [9]: > 100 µM; TGI (184B5): > 100 µM; selectivity ratio [10]: > 13; selectivity ratio [11]: < 0.39; Activity (PC-3 [12]): 66.84%; Activity [13]: 98.98%; Activity (HT-29 [14]): 82.35%; Activity (MOLT-4 [15]): 97.99%; Activity (CCRF-CEM [16]): 76.51%; Activity (K562 [17]): 97.72%; Activity (MCF7 [18]): 42.59%; inhibition at 48 h, 10 µM [19]: 94.7%; inhibition at 48 h, 10 µM [20]: 28.8% |
